Screens: PubChem, several laboratories
Granule exo inh – lytic granule exocytosis inhibition; TALL-104 LAMP-1 surface exposure, flow cytometry; cells stimulated with thapsigargin and PMA; inhibition, % at 10 µM; hit rate 0.66% among 360,000;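 active = inhibition above about 55%, limit read from the data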
HKDC1 inhibitor – HKDC1 (human) hexokinase inhibition. Q2TB90. hit rate 0.16% among 340,000. inhibition, % at 20 µM. recombinant HKDC1, G6PDH/diaphorase resazurin coupled fluorescence;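 active = inhibition above about 35% when tested at 20 µM, limit read from the data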;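 note: plate controls were DMSO wells with enzyme for no effect and DMSO wells lacking enzyme for full effect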
Target sequence (Q2TB90 whole entry, looked up): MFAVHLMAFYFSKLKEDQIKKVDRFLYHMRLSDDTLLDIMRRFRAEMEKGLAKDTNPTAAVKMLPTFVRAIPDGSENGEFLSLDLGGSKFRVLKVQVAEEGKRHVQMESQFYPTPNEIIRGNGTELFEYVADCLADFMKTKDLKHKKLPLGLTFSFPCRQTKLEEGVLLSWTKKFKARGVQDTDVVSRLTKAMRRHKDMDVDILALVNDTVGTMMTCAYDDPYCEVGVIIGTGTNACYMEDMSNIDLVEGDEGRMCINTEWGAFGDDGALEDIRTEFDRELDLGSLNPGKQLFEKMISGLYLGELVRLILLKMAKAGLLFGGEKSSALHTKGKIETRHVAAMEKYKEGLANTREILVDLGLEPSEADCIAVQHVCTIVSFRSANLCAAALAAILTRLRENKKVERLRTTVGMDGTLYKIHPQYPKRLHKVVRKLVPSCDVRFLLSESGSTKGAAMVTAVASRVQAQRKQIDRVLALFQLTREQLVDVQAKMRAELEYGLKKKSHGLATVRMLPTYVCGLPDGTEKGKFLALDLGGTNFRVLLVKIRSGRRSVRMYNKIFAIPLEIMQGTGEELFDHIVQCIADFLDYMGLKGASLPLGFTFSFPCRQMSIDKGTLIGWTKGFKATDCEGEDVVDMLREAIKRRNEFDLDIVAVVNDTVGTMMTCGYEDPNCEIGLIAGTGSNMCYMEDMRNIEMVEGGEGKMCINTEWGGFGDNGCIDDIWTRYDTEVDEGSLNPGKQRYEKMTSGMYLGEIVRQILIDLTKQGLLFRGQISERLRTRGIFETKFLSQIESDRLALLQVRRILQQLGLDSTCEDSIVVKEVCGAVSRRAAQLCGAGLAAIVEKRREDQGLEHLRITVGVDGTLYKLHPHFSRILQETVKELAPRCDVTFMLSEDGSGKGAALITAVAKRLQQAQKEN
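Test system: Recombinant HKDC1 (HK5) hexokinase enzyme, produced in-house | Input: HKDC1 at 5 µg/mL | Buffer or medium: Tris pH 8.0 buffer with MgCl2, Tween-20, BSA, BME | Schedule: 90 min reaction incubation at room temperature, dark | Technique: Resazurin-to-resorufin fluorescence via G6PDH and diaphorase coupling, 525/613 nm | Controls: DMSO wells with and without enzyme mix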
PfG6PD inh – PfG6PD (Plasmodium falciparum) enzyme inhibition | PfGluPho enzyme, NADPH resazurin-diaphorase fluorescence | inhibition, % at 20 µM | hit rate 0.78% among 350,000;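 active = inhibition reaching at least a set limit at 20 µM in the primary screen, cut at about 59% in these data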;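 note: 0% = DMSO wells with substrate and 100% = DMSO wells lacking glucose-6-phosphate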
ABHD5 PLIN5 PPI – blocks binding of human ABHD5 to perilipin-5 | Q00G26+Q8WTS1 | Split G. princeps luciferase complementation, luminescence, 4 h | inhibition, % at 4 µM | hit rate 0.78% among 360,000 | AID 602281;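 active = inhibition above the mean inhibition across every tested compound plus 3 SD, cut at about 22% in these data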;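 note: 0% = DMSO only wells and the 100% control is not disclosed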
PfG6PD confirm – PfG6PD inhibition, single-dose confirmed | recombinant PfGluPho, NADPH-diaphorase-resazurin fluorescence | inhibition, % at 20 µM | shares compounds with PfG6PD inh | hit rate 34% among 2,400;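 active = inhibition of at least 50% at 20 µM in any single replicate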;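 note: 0% = DMSO with substrate and 100% = DMSO lacking glucose-6-phosphate substrate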
Diaphorase 10uM – counter-screen for P. falciparum G6PD inhibitors: diaphorase inhibitors, oxidizers; diaphorase-coupled resazurin reduction, fluorescence, NADPH 10 uM; hit rate 39% among 820; inhibition, % at 20 µM; AID 504862; shares compounds with PfG6PD inh;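 active = average inhibition reaching 50% or more with the compound at 20 µM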;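 note: resorufin red fluorescence formed as diaphorase reduces resazurin using NADPH; 0% = DMSO with enzyme and 100% = DMSO without enzyme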
Diaph ctr 30uM – counter-screen for P. falciparum G6PD inhibitors: diaphorase inhibitors, oxidizers; shares compounds with PfG6PD inh; Diaphorase/resazurin coupled assay, resorufin fluorescence, 30 uM NADPH; inhibition, % at 20 µM; hit rate 29% among 820; AID 504863;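 active = inhibition averaging 50% or more, tested at 20 µM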;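 note: 0% = DMSO with enzyme and 100% = DMSO wells lacking diaphorase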
An asterisk follows results filed as active; . = not tested or not shown; ! = not confirmed by another sample. Sampled rows, rich in hits. Any-hit rate of the full collection: about 2.2%.

SMILES | Granule exo inh | HKDC1 inhibitor | PfG6PD inh | ABHD5 PLIN5 PPI | PfG6PD confirm | others
CCOC(=O)C1=C(C)Nc2nc(=S)[nH]n2C1c1ccc(Cl)cc1 (configuration not stated) | 2 | 4 | 61* | -6 | 19
O=C(C[C@H]1C[C@H](C(=O)N2CCCCC2)[C@@]2(CCc3ccccc3)c3[nH]c4cc(-c5ccco5)ccc4c3CCN2C1=O)NCCN1CCOCC1 | 21 | 7 | 16 | 15 | .
O=C(CN1C(=O)c2ccccc2C1=O)Nc1ccccc1 | -6 | -6 | -5 | -1 | .
CCC(C)(C)NC(=O)C(c1ccc(C)cc1)N(Cc1cccs1)C(=O)c1ccc2c(c1)OCCO2 (configuration not stated) | 7 | -8 | 62* | -3 | -29
O=C(CNC(=S)N(Cc1ccccc1)Cc1ccccc1F)NCCc1ccc(Cl)cc1 | 8 | 4 | 12 | -2 | .
CN1CCSc2ccc(C(=O)Nc3ccc(Cl)cc3)cc21 | -3 | -2 | 20 | -6 | .
CCN(CC)c1ccc(NC(=O)c2ccccc2)cc1S(=O)(=O)Nc1ccccc1OC | 4 | -14 | 74* | -7 | 31
CCOC(=O)c1c(C)[nH]c(C(=O)OCC(=O)Nc2ccccc2)c1C | 0 | -4 | -13 | 10 | .
CC(C)c1nnc(NC(=O)c2ccc3ccccc3c2)s1 | -2 | -2 | 74* | 1 | 30
Cn1cccc([N+](=O)[O-])c1=O | -2 | . | -14 | 4 | .
CCOC(=O)N=S(N)(=O)c1ccccc1 (configuration not stated) | 0 | -5 | 1 | -3 | .
COc1ccc(-c2nc(N)ncc2-c2ccccc2OC)c(O)c1 | 0 | -1 | 74* | -2 | 34
CCOC(=O)N1CCc2c(sc(NC(=O)CN3CCN(C)CC3)c2C(=O)Nc2ccccc2)C1 | 4 | -4 | 9 | 1 | .
CC1CCc2[nH]c3ccc(C(=O)N(C)CC(=O)Nc4ccccc4Br)cc3c2C1 (configuration not stated) | 0 | 11 | 90* | -7 | 47
Oc1ccc(N2CCN(c3ccnc4cc(Cl)ccc34)CC2)cc1 | 2 | 3 | 66* | 17 | -5
CC1=NN(C(=S)Nc2ccccc2)C(c2ccccc2)C1 (configuration not stated) | 0 | -7 | 3 | -7 | .
Cc1nn(S(=O)(=O)c2ccc(F)cc2)c(C)c1S(=O)(=O)N1CCOCC1 | -1 | -1 | 3 | -13 | .
Cc1nn(C)c(C(=O)N/N=C/c2cccc(Oc3ccccc3)c2)c1Br | 3 | 5 | 145* | -4 | 89* | Diaphorase 10uM=80*;Diaph ctr 30uM=71*
O=C1CC2(CCCCC2)CC(=O)N1CCc1ccccc1 | -2 | -4 | 13 | -4 | .
Cn1nc(C(F)(F)F)c2cc(NC(=O)OCc3ccc(F)cc3)sc21 | 1 | 7 | 59* | -8 | 4
CN(C)CCCN(C(=O)c1ccc2c(c1)OCCO2)c1nc2ccc(Cl)cc2s1 | 9 | . | . | 14 | .
COc1ccc(S(=O)(=O)Nc2cc(C(C)C)c(O)cc2C)cc1 | -1 | 4 | -21 | 2 | .
O=[N+]([O-])c1ccc(CN2CCOCCOCCN(Cc3ccc([N+](=O)[O-])cc3)CCOCC2)cc1 | 1 | -2 | 62* | 6 | -4
CC(Sc1nc(N2CCOCC2)c2c(c1C#N)CC(C)(C)OC2)C(=O)Nc1ccccc1 (configuration not stated) | -2 | -4 | 60* | 0 | -10
O=C1c2c(O)ccc(O)c2C(=O)c2c(NCCNCCO)ccc(NCCNCCO)c21 | -26 | 4 | 62*! | 3 | 11
SMILES | Granule exo inh | HKDC1 inhibitor | PfG6PD inh | ABHD5 PLIN5 PPI | PfG6PD confirm | others
O=[N+]([O-])c1c(NCCCO)cc(Sc2nc3ccccc3s2)c2nonc12 | 40 | 11 | 77* | 58* | 54* | Diaphorase 10uM=-2;Diaph ctr 30uM=-2
O=C1C2CC=CCC2C(=O)N1Cc1ccccc1 (configuration not stated) | -4 | 5 | -4 | 1 | .
COC(=O)CSc1nnc(C)c(=O)[nH]1 | -2 | -5 | -4 | 0 | .
COc1ccc(/C=C/C(O)=C2/C(=O)N(C)C3(C)CC2c2ccccc2O3)cc1 (configuration not stated) | 16 | 8 | 16 | 7 | .
Cc1cc(C)n(-c2ccccc2C#N)n1 | -5 | 6 | -17 | 3 | .
CCCc1cc(C(=O)Nc2cccc([N+](=O)[O-])c2)cs1 | 8 | -1 | 81* | -4 | 12
CCOC(=O)c1cnc2ccc(Br)cc2c1NCCO | 7 | -10 | 65* | 7 | 16
CCOC(=O)Cn1cc(/C=C/[N+](=O)[O-])c2ccccc21 | -3 | 1 | 12 | 19 | .
Cc1cccc(NC(=O)c2cc(S(=O)(=O)N(C)c3ccc(F)cc3)ccc2Cl)n1 | -4 | 4 | 3 | -5 | .
C=CCN1CCc2nc(N)sc2CC1 | 3 | 3 | 50 | -10 | .
Cc1cc(/C=C2\Cc3ccccc3C2=O)c(C)n1-c1ccccc1 | 2 | 2 | 59* | 6 | 15
COC(=O)c1c(C)n(-c2ccccc2)c2ccc(O)cc12 | -2 | 20 | 63* | -8 | 28
COc1cc(NCc2ccccc2O)c2ncccc2c1 | 27 | 12 | 65* | 2 | 56* | Diaphorase 10uM=-2;Diaph ctr 30uM=-7
Oc1c(Br)cc(/C=N/Nc2nncc3ccccc23)cc1Br | . | 10 | 63* | . | -11
COc1ccc(OC)c(NS(=O)(=O)c2cccc3cccnc23)c1 | -2 | 9 | 26 | -3 | .
CCOc1ccc(-n2cc(-c3ccc(OC)c(OC)c3)[nH]c2=S)cc1 | 5 | 3 | 66* | -11 | 30
CNC(=S)N/N=C/c1cccc(OCc2ccccc2F)c1 | -2 | -7 | 42 | -7 | .
O=c1c(O)c(-c2cc(O)c(O)c(O)c2)oc2cc(O)cc(O)c12 | 1 | 3 | 67* | 21 | 47
CCOc1ccccc1N(CC(=O)Nc1cccc2ccccc12)S(C)(=O)=O | 7 | -8 | 33 | -8 | .
COc1ccc(N2C(=O)c3ccccc3C2O)cc1 (configuration not stated) | 3 | -1 | -7 | 1 | .
Cc1nnc(N/N=C/c2ccc([N+](=O)[O-])cc2)n1N | 0 | 9 | 22 | -36 | .
COC(=O)c1[nH]c2ccc(C)cc2c1NS(=O)(=O)c1ccc(F)c(C)c1 | -2 | 5 | 68* | -5 | 23
CC(=O)Nc1cc(OC(C)=O)c2nonc2c1OC(C)=O | 36 | 9 | 80* | 18 | 53* | Diaphorase 10uM=18;Diaph ctr 30uM=24
CCN=c1scc(C)n1/N=C/c1ccc(O)c(O)c1O | 0 | 18 | 80* | -35 | 72* | Diaphorase 10uM=25;Diaph ctr 30uM=37
